Measured values taken from ChEMBL document CHEMBL1157790, “3'-bromo analogues of pyrimidine nucleosides as a new class of potent inhibitors of Mycobacterium tuberculosis” (J Med Chem, 2010).

Experiments:
Assay type in all cases: functional
[1] = test system: Mycobacterium tuberculosis; assay: Antimycobacterial activity against rifampin-resistant Mycobacterium tuberculosis H37Rv at 10 ug/ml by radiometric BACTEC assay
How it was run: (§1)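 Isoniazid- or rifampicin-resistant H37Rv, growing inoculum 2.5-5.0 × 10⁵ CFU/vial, in radiometric 7H12 (BACTEC 12B) medium at 37 °C with two-fold compound dilutions. Growth index read daily in a BACTEC 460 until the 1:100 inoculum control reached GI 30. Percent inhibition = GI test/GI control × 100.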

[2] = test system: Mycobacterium tuberculosis; assay: Antimycobacterial activity against rifampin-resistant Mycobacterium tuberculosis H37Rv at 1 to 2 ug/ml by radiometric BACTEC assay; how it was run: as §1
[3] = test system: Mycobacterium tuberculosis; assay: Antimycobacterial activity against isoniazid-resistant Mycobacterium tuberculosis H37Rv at 10 ug/ml by radiometric BACTEC assay; how it was run: as §1
[4] = test system: Mycobacterium tuberculosis; assay: Antimycobacterial activity against isoniazid-resistant Mycobacterium tuberculosis H37Rv at 2 ug/ml by radiometric BACTEC assay; how it was run: as §1
[5] = test system: Mycobacterium tuberculosis; assay: Antimycobacterial activity against rifampin-resistant Mycobacterium tuberculosis H37Rv at 5 to 10 ug/ml by radiometric BACTEC assay; how it was run: as §1
[6] = test system: Mycobacterium tuberculosis; assay: Antimycobacterial activity against isoniazid-resistant Mycobacterium tuberculosis H37Rv at 25 ug/ml by radiometric BACTEC assay; how it was run: as §1
[7] = test system: Mycobacterium tuberculosis; assay: Antimycobacterial activity against rifampin-resistant Mycobacterium tuberculosis H37Rv at 1 ug/ml by radiometric BACTEC assay; how it was run: as §1
[8] = test system: Mycobacterium tuberculosis; assay: Antimycobacterial activity against rifampin-resistant Mycobacterium tuberculosis H37Rv at 2 ug/ml by radiometric BACTEC assay; how it was run: as §1

`Cc1cn([C@@H]2O[C@H](CO)[C@@H](Br)[C@@H]2O)c(=O)[nH]c1=O` was tested, and the inhibition at 10 µg/mL [1] was 70%, the “inhibition (INH)” value [2] was 50% and the inhibition at 10 µg/mL [3] was 75%. It also gave an inhibition at 2 µg/mL [4] of 50%.
In the case of `Cc1cn([C@H]2C[C@H](Br)[C@@H](CO)O2)c(=O)[nH]c1=O`, the “inhibition (INH)” value [5] is reported as 50%, the inhibition at 25 µg/mL [6] is reported as 75% and the inhibition at 10 µg/mL [3] is reported as 50%.
Compound `NNC(=O)c1ccncc1` [ISONIAZID] has an inhibition at 1 µg/mL [7] of 100% and an inhibition at 2 µg/mL [4] of 0%.
`CO[C@H]1/C=C/O[C@@]2(C)Oc3c(C)c(O)c4c(O)c(c(/C=N/N5CCN(C)CC5)c(O)c4c3C2=O)NC(=O)/C(C)=C\C=C\[C@H](C)[C@H](O)[C@@H](C)[C@@H](O)[C@@H](C)[C@H](OC(C)=O)[C@@H]1C` [RIFAMPIN] showed an inhibition at 2 µg/mL [8] of 0%.
